# Experimental data gathered from unrelated publications.
# Lines come from different studies, so protocols differ.
# ABL1 H396P: Tyrosine-protein kinase ABL1 (ABL1, Homo sapiens, UniProt P00519, H396P)
# ABL1 H396P phosphorylated: Tyrosine-protein kinase ABL1, phosphorylated (ABL1, Homo sapiens, UniProt P00519, H396P)
# ABL1: Tyrosine-protein kinase ABL1 (ABL1, Homo sapiens, UniProt P00519)
# ABL1 Y253F: Tyrosine-protein kinase ABL1 (ABL1, Homo sapiens, UniProt P00519, Y253F)
# ABL1 non-phosphorylated: Tyrosine-protein kinase ABL1, non-phosphorylated (ABL1, Homo sapiens, UniProt P00519)
# ABL1 T315I: Tyrosine-protein kinase ABL1 (ABL1, Homo sapiens, UniProt P00519, T315I)
# ABL1 T315I phosphorylated: Tyrosine-protein kinase ABL1, phosphorylated (ABL1, Homo sapiens, UniProt P00519, T315I)
# ABL1 E255K: Tyrosine-protein kinase ABL1 (ABL1, Homo sapiens, UniProt P00519, E255K)
# ABL1 F317L non-phosphorylated: Tyrosine-protein kinase ABL1, non-phosphorylated (ABL1, Homo sapiens, UniProt P00519, F317L)
SMILES,target,assay,setting,endpoint,value
Cc1cnc(NC2CCOCC2)nc1-n1cnc(C(=O)NC(CN)c2cc(F)cc(Cl)c2)c1 (stereo not shown),ABL1 H396P,"enzyme activity, inhibitor, radiometric",1 µM,remaining activity,108%
O=C(N1CCS(=O)(=O)CC1)N1C[C@H](c2ccc(OC(F)(F)F)cc2)C[C@H](c2nc(C3CC3)no2)C1,ABL1 H396P phosphorylated,"cell-free assay, competition with immobilised ligand",1 µM,remaining binding,100%
O=C1Nc2ccc(Cl)cc2C1=Cc1cc(Cl)c(O)c(Cl)c1,ABL1,cell-free assay,0.5 µM,remaining signal,84%
CNC(=O)c1cc2c(Oc3ccc(NC(=O)C4(C(=O)Nc5ccc(F)cc5)CC4)cc3)ccnc2cc1OC,ABL1 H396P,"enzyme activity, inhibitor, radiometric",1 µM,inhibition,75%
CCCOc1ccc(OC)c(F)c1C(=O)c1ccc(C(=O)N[C@@H]2CNC[C@H]2NC(=O)c2ccc3[nH]ncc3c2)cc1,ABL1 H396P,"enzyme activity, inhibitor",10 µM,remaining activity,107%
Cc1ccc(NC(=O)c2ccc(C)c(C(F)(F)F)c2)cc1C#Cc1nn(C2CCC(O)CC2)c2ncnc(N)c12 (stereo not shown),ABL1 Y253F,cell-free assay,10 µM,remaining signal,0%
Nc1ncnc2occ(-c3ccc(NC(=O)Nc4cc(C(F)(F)F)ccc4F)cc3)c12,"Tyrosine-protein kinase ABL1, phosphorylated (ABL1, Homo sapiens, UniProt P00519)","cell-free assay, inhibitor",20 µM,remaining signal,0.1%
c1nc2c(Nc3ccc4c(c3)OCCO4)nc(Nc3ccc4c(c3)OCCO4)nc2[nH]1,ABL1 non-phosphorylated,"enzyme activity, inhibitor",10 µM,activity vs control,2.1%
CO[C@@H](C)c1c(Nc2ccc([C@H](N(C)C(=O)C3CCS(=O)(=O)CC3)C(F)(F)F)cc2)cnc2cc(Cl)nn12,ABL1 H396P phosphorylated,"cell-free assay, competition with immobilised ligand",1 µM,remaining binding,100%
COc1cc(-c2cc(-c3ccc(N4CCNCC4)cc3)cnc2N)cc(OC)c1OC,ABL1 T315I,"enzyme activity, inhibitor",0.1 µM,inhibition,13%
COc1cc(/C=C/C(=O)CC(=O)/C=C/c2ccc(O)c(OC)c2)ccc1O,ABL1,"enzyme activity, inhibitor",1 µM,activity vs control,82%
Cc1ccc(NC(=O)c2ccc(CN3CCN(C)CC3)cc2)cc1Nc1nc(-c2cccnc2)cs1,ABL1,cell-free assay,0.5 µM,remaining signal,49.8%
CC(=O)c1c(NS(C)(=O)=O)c2cc(-c3ccc(Cl)cc3)c(-c3ccc(Cl)cc3Cl)nc2n(C)c1=O,ABL1 T315I phosphorylated,"cell-free assay, competition with immobilised ligand",1 µM,remaining binding,93%
C[C@@H]1CCN(C(=O)CC#N)C[C@@H]1N(C)c1ncnc2[nH]ccc12,ABL1,"cell-free assay, inhibitor",0.5 µM,remaining signal,101%
COc1cc2ncnc(Nc3ccc(Oc4ccccc4)c(C)c3C)c2cc1OC,ABL1 E255K,"enzyme activity, inhibitor",1 µM,inhibition,5%
CNCc1ccccc1-c1csc([C@H](C)Nc2nc(C)nc3cc(OC)c(OC)cc23)c1,ABL1 F317L non-phosphorylated,"cell-free assay, competition with immobilised ligand",1 µM,remaining binding,97%
O=C1NC(=O)c2cc(Nc3ccc(F)cc3)c(Nc3ccc(F)cc3)cc21,ABL1,cell-free assay,0.5 µM,remaining signal,95.7%
CN(CCCC(F)(F)F)c1nccc(-c2cnn3ncccc23)n1,ABL1 E255K,binding,1 µM,remaining binding,98%
CN(C)C(=O)Cn1cc(-c2nc(C3(c4ccc(-c5cnc(N)nc5)cc4)CC3)no2)cn1,ABL1 F317L non-phosphorylated,"cell-free assay, competition with immobilised ligand",1 µM,remaining binding,55%
CC(C)c1ccc(NC(=O)c2cccs2)c(-c2nc3ccccc3[nH]c2=O)c1,ABL1,"enzyme activity, inhibitor",1 µM,activity vs control,115%
CCOC(=O)c1cc2cc(-c3cc(C(=O)NCc4ccc(C(=O)O)cc4)nn3C)ccc2[nH]1,ABL1 T315I phosphorylated,"cell-free assay, competition with immobilised ligand",0.1 µM,remaining binding,92%
C[S+]([O-])c1ccc(-c2nc(-c3ccncc3)c(-c3ccc(F)cc3)[nH]2)cc1 (stereo not shown),ABL1,cell-free assay,0.5 µM,remaining signal,97%
Nc1cnc(N2CCc3cc(S(=O)(=O)Nc4c(F)cc(Cl)cc4F)cc(N4CCCC4=O)c32)nc1,"Tyrosine-protein kinase ABL1, phosphorylated (ABL1, Homo sapiens, UniProt P00519, Q252H)","cell-free assay, competition with immobilised ligand",1 µM,remaining binding,98%
COc1cc2ncnc(Nc3ccc(Oc4ccccc4)cc3C)c2cc1OC,ABL1,"enzyme activity, inhibitor",1 µM,inhibition,13%
Cc1c(NC(=O)c2cc(C(N)=O)nc3cc(F)ccc23)c(C(F)(F)F)nn1Cc1ccc(C(C)(C)C)cc1,ABL1 T315I phosphorylated,"cell-free assay, competition with immobilised ligand",1 µM,remaining binding,85%
Cc1cc(NC(=O)c2cccc3cc(-c4cccc5[nH]nc(N)c45)ccc23)ccc1F,ABL1 Y253F,"enzyme activity, inhibitor",0.1 µM,activity vs control,91%
N[C@@H]1CCN(c2nccc(-c3cnn4ncccc34)n2)C1,ABL1 non-phosphorylated,"binding, competition with immobilised ligand",1 µM,remaining binding,100%
Cc1ccc(C(=O)NCc2ccsc2)cc1C#Cc1cn(C(C)C)c2ncnc(N)c12,ABL1 T315I,"enzyme activity, inhibitor",1 µM,activity vs control,6%
